biological target: Leukotriene B4 receptor 1 (Homo sapiens, UniProt Q15722); assay: Inhibition of [3H]LTB4 binding to Leukotriene B4 receptor in the human polymorphonuclear leukocytes; conditions: not given
Outline: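 Human blood PMNs were isolated by dextran T500 sedimentation, Ficoll-Hypaque centrifugation and hypotonic lysis. Cells were suspended in Hanks' solution with 5 mmol/L HEPES and 1 g/L ovalbumin, then incubated on ice for 15 min with 0.5 nmol/L [3H]LTB4 and competitor. Samples were filtered on GF/C, washed and counted. Nonspecific binding was defined with 1000-fold unlabeled LTB4. IC50 was read graphically; mean of three replicates.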

Leukotriene B4 receptor 1, sequence (Q15722 whole entry): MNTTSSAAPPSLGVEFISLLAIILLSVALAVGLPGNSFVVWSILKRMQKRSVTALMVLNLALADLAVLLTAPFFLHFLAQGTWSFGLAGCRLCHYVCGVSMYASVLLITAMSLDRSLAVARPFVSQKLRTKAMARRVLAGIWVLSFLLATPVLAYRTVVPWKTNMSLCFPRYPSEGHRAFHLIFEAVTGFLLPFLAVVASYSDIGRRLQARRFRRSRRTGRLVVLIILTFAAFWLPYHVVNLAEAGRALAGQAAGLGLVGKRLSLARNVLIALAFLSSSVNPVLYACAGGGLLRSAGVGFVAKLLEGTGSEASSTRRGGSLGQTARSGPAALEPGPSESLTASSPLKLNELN

IC50 [nM] | Compound
250 | CC(C)(CCCCOc1cc(-c2ccc(N)cc2)c2ccccc2n1)C(=O)O
4000 | CC(C)(CCCCOc1cc(-c2ccccc2)c2ccccc2n1)C(=O)O
100 | Cc1ccc(-c2cc(OCCCCC(C)(C)C(=O)O)nc3ccccc23)cc1
50 | CC(C)(CCCCOc1cc(-c2ccc(Cl)cc2)c2ccccc2n1)c1nnn[nH]1
3.5 | COc1ccc(/C=C/CCCCOc2ccc(C(=O)c3cccc(C(=O)O)c3)cc2CCC(=O)O)cc1
150 | O=C(O)CCCCCOc1cc(-c2ccc(Cl)cc2)c2ccccc2n1

system: Leukotriene B4 receptor 1 (Cavia porcellus); assay: Inhibition of [3H]LTB4 binding to Leukotriene B4 receptor in the guinea pig spleen membranes at a dose of 10 uM; conditions: Membrane

inhibition [%] | Compound
14 | OCCCCCCOc1cc(-c2ccccc2)c2ccccc2n1
23 | CC(=O)Nc1ccc(-c2cc(OCCCCC(C)(C)C(=O)O)nc3ccccc23)cc1
34 | O=C(O)CCCCCCc1cc(-c2ccccc2)c2ccccc2n1
27 | O=C(O)CCCC/C=C/c1cc(-c2ccccc2)c2ccccc2n1
0 | O=C(O)CCCCOc1cc(-c2ccccc2)c2ccccc2n1
36 | COc1ccccc1-c1cc(OCCCCC(C)(C)C(=O)O)nc2ccccc12
0 | CC(C)(CCCCNc1cc(-c2ccccc2)c2ccccc2n1)C(=O)O
33 | CC(C)(CCCCSc1cc(-c2ccccc2)c2ccccc2n1)C(=O)O
12 | O=C(CCCCCOc1cc(-c2ccccc2)c2ccccc2n1)N1CCCC1
